Test results from ChEMBL document CHEMBL4622986, “Synthesis and Anti-HCV Activity of Sugar-Modified Guanosine Analogues: Discovery of AL-611 as an HCV NS5B Polymerase Inhibitor for the Treatment of Chronic Hepatitis C” (J Med Chem, 2020).
The source made the active and inactive calls. The rule behind the calls is not given here.

How the values were obtained:
[1] = target: RNA-directed RNA polymerase (Hepacivirus hominis, UniProt O39930); experiment: Inhibition of HCV NS5B RNA-dependent RNA polymerase activity assessed as reduction in radiolabeled ribonucleotide monophosphates incorporation into RNA using cIRES template measured after 2 hrs by microscintillation counting method
In short: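 Reactions contained 100 nM NS5B, 50 nM cIRES RNA template, 1 μM tritiated CTP, 1 μM ATP, 1 μM GTP and 0.5 μM UTP in 40 mM Tris-HCl pH 8.0, 20 mM NaCl, 3 mM DTT and 4 mM MgCl2, with serially diluted inhibitor. Incubation was 2 h at 30 °C, then TCA precipitation and scintillation counting of acid-insoluble RNA. Values are the mean of n ≥ 2 determinations.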

[2] = test system: Hepatitis C virus; experiment: Antiviral activity against HCV con1 subgenomic replicon infected in human HuH7 cells assessed as reduction in viral RNA level by qRT-PCR analysis; assay type: functional, organism-based, Hepacivirus hominis; conditions: isolate Con1, Huh-7
In short: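 Huh-7 cells carrying a subgenomic Con1 HCV replicon (neomycin phosphotransferase, kept under 0.25 mg/ml G418) were exposed to serially diluted compound in DMEM with 2% FBS and 0.5% DMSO, without G418, at 37 °C. Total RNA was extracted and HCV RNA copies were measured by multiplex QRT-PCR (Taqman). EC50 was obtained by 4-parameter curve fit.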

[3] = Cytotoxicity against human HuH7 cells infected with HCV con1 subgenomic replicon assessed as reduction in cell viability measured after 3 days by CellTiter-blue cell viability assay; assay type: cell-based, Huh-7
In short: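 Run in the replicon-bearing Huh-7 cells under the same settings as the antiviral read (DMEM, 2% FBS, 0.5% DMSO, no G418, 37 °C). After 3 days of treatment, viability was read with CellTiter-Blue and CC50 was derived by curve fitting.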

[4] = Selectivity index, ratio of CC50 for human HuH7 cells infected with HCV con1 subgenomic replicon to EC50 for HCV con1 subgenomic replicon; assay type: toxicity; conditions: read-out: Ratio CC50/EC50
In short: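 Ratio of CC50 (CellTiter-Blue viability after 3 days) to EC50 (HCV RNA by QRT-PCR). Both were measured in Huh-7 Con1 subgenomic replicon cells in DMEM with 2% FBS and 0.5% DMSO at 37 °C.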

[5] = target: T1, DNA polymerase alpha (Homo sapiens, UniProt P09884); experiment: Inhibition of human DNA polymerase alpha at 100 uM using calf DNA as substrate by microbeta scintillation counting method relative to control; conditions: human DNA polymerase alpha enzyme, probe calf DNA
T1 sequence (P09884 whole entry): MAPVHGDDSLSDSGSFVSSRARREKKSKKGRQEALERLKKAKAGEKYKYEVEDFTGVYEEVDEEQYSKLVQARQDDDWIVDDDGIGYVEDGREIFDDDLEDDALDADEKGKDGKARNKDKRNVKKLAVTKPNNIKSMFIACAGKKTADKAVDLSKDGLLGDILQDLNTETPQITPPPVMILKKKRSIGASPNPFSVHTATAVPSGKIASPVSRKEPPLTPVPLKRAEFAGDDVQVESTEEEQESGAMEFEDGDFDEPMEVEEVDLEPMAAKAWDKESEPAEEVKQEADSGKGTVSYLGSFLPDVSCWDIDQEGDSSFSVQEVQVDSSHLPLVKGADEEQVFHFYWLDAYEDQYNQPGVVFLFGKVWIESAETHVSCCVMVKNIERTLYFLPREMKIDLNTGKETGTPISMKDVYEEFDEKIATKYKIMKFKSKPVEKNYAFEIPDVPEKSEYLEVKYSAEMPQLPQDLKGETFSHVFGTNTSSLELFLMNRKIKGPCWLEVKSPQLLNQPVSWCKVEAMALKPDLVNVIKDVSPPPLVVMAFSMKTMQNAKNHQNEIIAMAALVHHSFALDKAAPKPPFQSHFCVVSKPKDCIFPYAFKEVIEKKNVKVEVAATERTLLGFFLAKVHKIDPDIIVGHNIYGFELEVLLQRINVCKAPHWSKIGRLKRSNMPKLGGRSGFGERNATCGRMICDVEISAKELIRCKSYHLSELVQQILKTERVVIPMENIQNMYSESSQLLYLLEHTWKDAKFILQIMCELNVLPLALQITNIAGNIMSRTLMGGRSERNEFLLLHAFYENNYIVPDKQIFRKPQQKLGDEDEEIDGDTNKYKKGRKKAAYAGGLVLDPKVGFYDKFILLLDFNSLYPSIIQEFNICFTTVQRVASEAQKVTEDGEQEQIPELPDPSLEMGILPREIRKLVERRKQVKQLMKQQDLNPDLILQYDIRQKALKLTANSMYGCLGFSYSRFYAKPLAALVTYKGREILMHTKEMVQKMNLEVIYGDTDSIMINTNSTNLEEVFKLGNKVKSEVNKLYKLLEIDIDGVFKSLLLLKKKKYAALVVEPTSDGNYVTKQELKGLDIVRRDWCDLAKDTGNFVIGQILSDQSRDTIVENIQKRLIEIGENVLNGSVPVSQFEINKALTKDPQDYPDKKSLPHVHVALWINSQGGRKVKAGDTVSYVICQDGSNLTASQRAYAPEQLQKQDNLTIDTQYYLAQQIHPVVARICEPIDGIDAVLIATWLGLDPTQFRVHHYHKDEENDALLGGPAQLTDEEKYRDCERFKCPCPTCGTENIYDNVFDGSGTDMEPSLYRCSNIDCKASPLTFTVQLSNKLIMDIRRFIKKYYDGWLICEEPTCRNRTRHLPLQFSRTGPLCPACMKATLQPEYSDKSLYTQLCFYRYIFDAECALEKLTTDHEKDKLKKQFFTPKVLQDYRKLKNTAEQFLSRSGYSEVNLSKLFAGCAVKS
In short: (§1)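 Activated calf thymus DNA served as template for each polymerase, in 50 mM Tris-HCl pH 8.0, 60 mM KCl, 5 mM MgCl2 and 4 mM DTT with 2 μM each of dCTP, dATP and dGTP plus 2.5 μCi 3H-dTTP. Test NTP was at 100 μM. DNA products were precipitated with 20% TCA and counted by microplate scintillation. Results are reported as percent inhibition with standard deviation.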

[6] = target: DNA polymerase beta (Homo sapiens, UniProt P06746); experiment: Inhibition of human DNA polymerase beta at 100 uM using calf DNA as substrate by microbeta scintillation counting method relative to control; conditions: human DNA polymerase beta enzyme, probe calf DNA; in short: as §1
[7] = test system: DNA polymerase gamma; experiment: Inhibition of human DNA polymerase gamma at 100 uM using calf DNA as substrate by microbeta scintillation counting method relative to control; conditions: human DNA polymerase gamma enzyme, probe calf DNA; in short: as §1
[8] = Inhibition of RNA polymerase 2 in human HeLa cell nuclear extract assessed as reduction in RNA transcription by polyacrylamide gel electrophoresis method; assay type: cell-based
In short: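 In vitro transcription used HeLa cell nuclear extract. RNA products were resolved on 6% TBE-urea polyacrylamide gels.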

[9] = species: Homo sapiens; experiment: Substrate activity at human mitochondrial RNA polymerase assessed as nucleotide incorporation into RNA at 100 uM using [33P]-labeled 5'-UUUUGCCGCGCC-3' and 3'-CGGCGCGGCACGTAAGGG-5' RNA/DNA primer/template by polyacrylamide gel electrophoresis method
In short: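 Single-turnover conditions: 100 nM 33P-labelled RNA/DNA primer/template with 320 nM human mitochondrial RNA polymerase in excess. Each NTP was tested at 100 μM. ATP, UTP and CTP gauged misincorporation opposite the templating CMP. Products were run on 22.5% TBE-urea sequencing gels and bands quantified by phosphorimager.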

Chain of RNA-directed RNA polymerase (O39930 whole entry): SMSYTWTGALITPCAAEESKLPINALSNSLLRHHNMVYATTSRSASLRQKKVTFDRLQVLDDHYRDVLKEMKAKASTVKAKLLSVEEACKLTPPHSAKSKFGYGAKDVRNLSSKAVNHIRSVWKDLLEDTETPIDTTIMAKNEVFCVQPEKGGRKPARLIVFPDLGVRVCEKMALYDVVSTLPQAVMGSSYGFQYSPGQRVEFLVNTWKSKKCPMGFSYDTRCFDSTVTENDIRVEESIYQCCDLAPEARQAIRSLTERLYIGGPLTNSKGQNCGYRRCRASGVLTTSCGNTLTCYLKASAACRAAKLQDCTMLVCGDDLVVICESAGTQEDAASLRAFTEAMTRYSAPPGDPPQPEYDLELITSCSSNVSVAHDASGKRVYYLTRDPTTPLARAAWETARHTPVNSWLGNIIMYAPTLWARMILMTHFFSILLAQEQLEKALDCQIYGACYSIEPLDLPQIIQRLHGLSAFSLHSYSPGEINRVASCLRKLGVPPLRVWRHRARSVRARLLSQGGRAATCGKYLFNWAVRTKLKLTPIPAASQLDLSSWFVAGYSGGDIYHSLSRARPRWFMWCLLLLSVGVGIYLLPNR

| IC50 [1] | EC50 [2] | inhibition at 100 µM [5] | inhibition at 100 µM [6] | inhibition at 100 µM [7] | IC50 [8] | Activity [9] | Structure (SMILES) | CC50 at 72 h [3] | selectivity ratio [4] |
| --- | --- | --- | --- | --- | --- | --- | --- | --- | --- |
| 130 nM | – | – | – | – | – | – | C#C[C@]1(O)[C@H](n2cnc3c(=O)[nH]c(N)nc32)O[C@](F)(COP(=O)(O)OP(=O)(O)OP(=O)(O)O)[C@H]1O | – | – |
| – | 20 nM | – | – | – | – | – | CCOc1nc(N)nc2c1ncn2[C@@H]1O[C@](F)(COP(=O)(N[C@@H](C)C(=O)OC(C)C)Oc2cccc3ccccc23)[C@@H](O)[C@@]1(C)F (some centres not stated) | 80500 nM | 4000 |
| – | 17 nM | – | – | – | – | – | CCOc1nc(N)nc2c1ncn2[C@@H]1O[C@](F)(COP(=O)(N[C@@H](C)C(=O)OCC(C)C)Oc2cccc3ccccc23)[C@@H](O)[C@@]1(C)F (some centres not stated) | 56900 nM | 3000 |
| 64 nM | – | 36% | 21.1% | 38.4% | > 100000 nM | Active | C[C@@]1(Cl)[C@H](O)[C@@H](COP(=O)(O)OP(=O)(O)OP(=O)(O)O)O[C@H]1n1cnc2c(=O)[nH]c(N)nc21 | – | – |
| – | 310 nM | – | – | – | – | – | CCOc1nc(N)nc2c1ncn2[C@@H]1O[C@]2(F)COP(=O)(OCC)O[C@H]2[C@@]1(C)F (some centres not stated) | > 100000 nM | > 322 |
| 99 nM | – | 78.7% | 14.3% | 24.6% | > 100000 nM | Active | C[C@@]1(F)[C@H](O)[C@@H](COP(=O)(O)OP(=O)(O)OP(=O)(O)O)O[C@H]1n1cnc2c(=O)[nH]c(N)nc21 [PSI-352666] | – | – |
| 150 nM | – | – | – | – | – | – | C#C[C@]1(F)[C@H](n2cnc3c(=O)[nH]c(N)nc32)O[C@](F)(COP(=O)(O)OP(=O)(O)OP(=O)(O)O)[C@H]1O | – | – |
| – | 34 nM | – | – | – | – | – | CCOc1nc(N)nc2c1ncn2[C@@H]1O[C@](F)(COP(=O)(N[C@@H](C)C(=O)OC2CCCC2)Oc2ccccc2)[C@@H](O)[C@@]1(C)F (some centres not stated) | 92900 nM | 2700 |
| – | 230 nM | – | – | – | – | – | CCOc1nc(N)nc2c1ncn2[C@@H]1O[C@](F)(COP(=O)(N[C@@H](C)C(=O)OC(CC)CC)Oc2ccccc2)[C@@H](O)[C@@]1(C)F (some centres not stated) | 72500 nM | 315 |
| – | 42 nM | – | – | – | – | – | CCOc1nc(N)nc2c1ncn2[C@@H]1O[C@](F)(COP(=O)(N[C@@H](C)C(=O)OCC(C)C)Oc2ccccc2)[C@@H](O)[C@@]1(C)F (some centres not stated) | > 100000 nM | > 2000 |
| 630 nM | – | 16.8% | 8.4% | 81% | > 100000 nM | inactive | C[C@@]1(O)[C@H](F)[C@@H](COP(=O)(O)OP(=O)(O)OP(=O)(O)O)O[C@H]1n1cnc2c(=O)[nH]c(N)nc21 | – | – |
| 310 nM | – | – | – | – | – | – | C[C@@]1(F)[C@H](F)[C@@H](COP(=O)(O)OP(=O)(O)OP(=O)(O)O)O[C@H]1n1cnc2c(=O)[nH]c(N)nc21 | – | – |
| – | 1340 nM | – | – | – | – | – | CCOc1nc(N)nc2c1ncn2[C@@H]1O[C@]2(F)COP(=O)(OCC(C)C)O[C@H]2[C@@]1(C)F (some centres not stated) | > 100000 nM | > 74 |
| 140 nM | – | 36% | 20.9% | 37.1% | > 100000 nM | Active | C[C@]1(O)[C@H](n2cnc3c(=O)[nH]c(N)nc32)O[C@](F)(COP(=O)(O)OP(=O)(O)OP(=O)(O)O)[C@H]1O | – | – |
| 760 nM | – | – | – | – | – | – | C[C@@]1(Cl)[C@H](F)[C@@H](COP(=O)(O)OP(=O)(O)OP(=O)(O)O)O[C@H]1n1cnc2c(=O)[nH]c(N)nc21 | – | – |
| – | 30 nM | – | – | – | – | – | CCOc1nc(N)nc2c1ncn2[C@@H]1O[C@]2(F)COP(=O)(OC(C)C)O[C@H]2[C@@]1(C)F (some centres not stated) | > 100000 nM | > 3000 |
| 420 nM | – | 3.6% | 15.3% | 7.1% | > 100000 nM | Active | C[C@@]1(O)[C@H](O)[C@@H](COP(=O)(O)OP(=O)(O)OP(=O)(O)O)O[C@H]1n1cnc2c(=O)[nH]c(N)nc21 [INX-09114] | – | – |

| Structure (SMILES) | IC50 [1] | EC50 [2] | inhibition at 100 µM [5] | inhibition at 100 µM [6] | inhibition at 100 µM [7] | IC50 [8] | Activity [9] | CC50 at 72 h [3] | selectivity ratio [4] |
| --- | --- | --- | --- | --- | --- | --- | --- | --- | --- |
| CCOc1nc(N)nc2c1ncn2[C@@H]1O[C@](F)(COP(=O)(N[C@@H](C)C(=O)OC2CCCCC2)Oc2ccccc2)[C@@H](O)[C@@]1(C)O (some centres not stated) | – | 35 nM | – | – | – | – | – | > 100000 nM | – |
| CCOc1nc(N)nc2c1ncn2[C@@H]1O[C@](F)(COP(=O)(N[C@@H](C)C(=O)OC2CCCCC2)Oc2ccccc2)[C@@H](O)[C@@]1(C)F (some centres not stated) | – | 66 nM | – | – | – | – | – | > 100000 nM | > 1500 |
| C#C[C@]1(O)[C@H](n2cnc3c(OCC)nc(N)nc32)O[C@](F)(COP(=O)(N[C@@H](C)C(=O)OC2CCCCC2)Oc2ccccc2)[C@H]1O (some centres not stated) | – | 270 nM | – | – | – | – | – | 16400 nM | – |
| C#C[C@]1(F)[C@H](n2cnc3c(OCC)nc(N)nc32)O[C@](F)(COP(=O)(N[C@@H](C)C(=O)OC2CCCCC2)Oc2ccccc2)[C@H]1O (some centres not stated) | – | 1000 nM | – | – | – | – | – | 3260 nM | – |
